ChEMBL document CHEMBL4308830, “Design, Synthesis, and Characterization of 4-Undecylpiperidine-2-carboxamides as Positive Allosteric Modulators of the Serotonin (5-HT) 5-HT2C Receptor” (J Med Chem, 2018)
The source made the active and inactive calls. The rule behind the calls is not given here.

Experiments:
[1] = molecular target: 5-hydroxytryptamine receptor 1E (Homo sapiens) (UniProt P28566); test: Displacement of [3H]-5-HT from recombinant human 5-HT1ER expressed in HEK cell membranes at 10 uM after 90 mins by scintillation counting method relative to control
[2] = molecular target: T1, 5-hydroxytryptamine receptor 2C (Homo sapiens) (UniProt P28335); test: Positive allosteric modulation of human 5-HT2CR expressed in CHO cells assessed as increase in 5-HT-induced intracellular calcium release at 0.000001 to 1 uM preincubated for 15 mins followed by 5-HT addition by calcium-4 dye based FLIPR assay; format: functional, cell-based
T1 sequence (whole entry): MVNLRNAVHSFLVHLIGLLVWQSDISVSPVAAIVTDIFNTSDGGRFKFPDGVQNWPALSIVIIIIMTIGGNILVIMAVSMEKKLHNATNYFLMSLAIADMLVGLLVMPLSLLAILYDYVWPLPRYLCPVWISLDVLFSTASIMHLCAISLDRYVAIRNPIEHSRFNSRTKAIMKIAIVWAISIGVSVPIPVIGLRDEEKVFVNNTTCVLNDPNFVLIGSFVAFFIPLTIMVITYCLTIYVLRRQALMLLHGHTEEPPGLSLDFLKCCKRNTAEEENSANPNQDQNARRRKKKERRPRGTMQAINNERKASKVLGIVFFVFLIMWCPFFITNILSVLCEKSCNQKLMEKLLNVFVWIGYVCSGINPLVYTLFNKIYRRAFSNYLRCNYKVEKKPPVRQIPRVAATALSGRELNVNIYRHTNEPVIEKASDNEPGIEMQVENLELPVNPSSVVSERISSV
Outline: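 CHO cells stably expressing human unedited (INI) 5-HT2CR, passages 6–16, grown at 37 °C in medium with 5% FBS and hygromycin. Plated cells were serum-starved 3 h, then loaded 60 min at 37 °C plus 15 min at room temperature with Calcium 4 dye and 2.5 mM probenecid in HBSS pH 7.4. Compound (1 pM, 1 nM, 1 μM) was added 15 min before 5-HT (10 pM–10 μM), and fluorescence peak height was read.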

[3] = system: Rattus norvegicus; test: Increase in WAY163909-induced suppression of spontaneous locomotor activity in Sprague-Dawley rat assessed as reduction in total ambulation at 5 mg/kg, ip cotreated with WAY163909 at 15 mins post 5-HT2C antagonist SB242084 treatment measured for 30 mins; format: functional, organism-based
Outline: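 Rats (n = 9–10/group) received SB242084 (1 mg/kg ip) or vehicle (8% 2-hydroxypropyl-β-cyclodextrin) 15 min before ip WAY163909 (1 mg/kg) plus compound (5 mg/kg). They were placed in monitors immediately; ambulations and vertical activity were totalled over 30 min. Analysis: ANOVA with Bonferroni comparisons.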

[4] = molecular target: 5-HT2A receptor (Homo sapiens, UniProt P28223); test: Displacement of [3H]-Ketanserin from recombinant human 5-HT2AR expressed in HEKT cell membranes at 10 uM after 90 mins by scintillation counting method relative to control; conditions: probe [3H]-Ketanserin
[5] = molecular target: Alpha-2B adrenergic receptor (Homo sapiens) (UniProt P18089); test: Displacement of [3H]-rauwolscine from recombinant human alpha-2B adrenergic receptor expressed in HEKT cell membranes at 10 uM after 90 mins by scintillation counting method relative to control
Outline: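 Single-concentration screen at 10 μM test compound, each target labelled with the radioligand given in the line. The read-out is mean % inhibition of specific radioligand binding (n = 4). Targets above 50% inhibition went on to full competition isotherms, and Ki came from best-fit IC50 by the Cheng–Prusoff equation.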

[6] = molecular target: 5-hydroxytryptamine receptor 7 (Homo sapiens) (UniProt P34969); test: Displacement of [3H]-LSD from recombinant human 5-HT7R expressed in HEK cell membranes at 10 uM after 90 mins by scintillation counting method relative to control
[7] = Clearance in Sprague-Dawley rat at 5 mg/kg, iv administered as single dose; format: ADME, organism-based; conditions: in vivo

5-HT2A receptor, sequence (P28223 whole entry): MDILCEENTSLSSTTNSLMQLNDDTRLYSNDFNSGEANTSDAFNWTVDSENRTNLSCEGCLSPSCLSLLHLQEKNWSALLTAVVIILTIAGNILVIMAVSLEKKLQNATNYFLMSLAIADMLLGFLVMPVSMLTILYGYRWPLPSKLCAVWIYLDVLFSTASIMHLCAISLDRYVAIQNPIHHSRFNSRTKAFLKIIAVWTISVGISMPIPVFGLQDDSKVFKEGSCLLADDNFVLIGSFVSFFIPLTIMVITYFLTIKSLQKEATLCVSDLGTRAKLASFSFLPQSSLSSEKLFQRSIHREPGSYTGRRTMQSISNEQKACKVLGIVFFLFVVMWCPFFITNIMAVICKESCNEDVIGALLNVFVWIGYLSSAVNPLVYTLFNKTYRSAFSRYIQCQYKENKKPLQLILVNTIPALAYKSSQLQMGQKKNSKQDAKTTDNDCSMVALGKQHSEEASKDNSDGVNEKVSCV
5-hydroxytryptamine receptor 1E (Homo sapiens), sequence (P28566 whole entry): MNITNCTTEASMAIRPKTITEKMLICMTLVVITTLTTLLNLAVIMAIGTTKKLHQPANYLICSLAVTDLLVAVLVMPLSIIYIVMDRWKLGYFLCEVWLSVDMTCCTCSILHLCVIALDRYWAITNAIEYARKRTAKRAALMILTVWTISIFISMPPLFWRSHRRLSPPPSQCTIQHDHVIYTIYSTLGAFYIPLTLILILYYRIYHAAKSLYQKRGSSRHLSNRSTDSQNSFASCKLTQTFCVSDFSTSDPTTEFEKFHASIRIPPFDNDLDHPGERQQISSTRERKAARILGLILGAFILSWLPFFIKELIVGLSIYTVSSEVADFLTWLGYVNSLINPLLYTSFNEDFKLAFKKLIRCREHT
Alpha-2B adrenergic receptor (Homo sapiens), sequence (P18089 whole entry): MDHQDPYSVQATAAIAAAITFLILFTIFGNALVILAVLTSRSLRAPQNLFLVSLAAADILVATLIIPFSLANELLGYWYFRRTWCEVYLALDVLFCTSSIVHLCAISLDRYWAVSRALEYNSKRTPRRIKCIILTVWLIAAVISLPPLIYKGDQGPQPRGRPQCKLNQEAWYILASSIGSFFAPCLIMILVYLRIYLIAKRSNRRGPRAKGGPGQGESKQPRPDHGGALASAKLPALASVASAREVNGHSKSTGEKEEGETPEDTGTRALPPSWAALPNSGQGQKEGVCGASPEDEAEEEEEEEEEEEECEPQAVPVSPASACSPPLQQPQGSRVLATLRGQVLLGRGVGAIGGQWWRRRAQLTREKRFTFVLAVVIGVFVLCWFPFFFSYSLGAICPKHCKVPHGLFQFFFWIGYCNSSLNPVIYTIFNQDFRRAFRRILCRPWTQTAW
5-hydroxytryptamine receptor 7 (Homo sapiens), sequence (P34969 whole entry): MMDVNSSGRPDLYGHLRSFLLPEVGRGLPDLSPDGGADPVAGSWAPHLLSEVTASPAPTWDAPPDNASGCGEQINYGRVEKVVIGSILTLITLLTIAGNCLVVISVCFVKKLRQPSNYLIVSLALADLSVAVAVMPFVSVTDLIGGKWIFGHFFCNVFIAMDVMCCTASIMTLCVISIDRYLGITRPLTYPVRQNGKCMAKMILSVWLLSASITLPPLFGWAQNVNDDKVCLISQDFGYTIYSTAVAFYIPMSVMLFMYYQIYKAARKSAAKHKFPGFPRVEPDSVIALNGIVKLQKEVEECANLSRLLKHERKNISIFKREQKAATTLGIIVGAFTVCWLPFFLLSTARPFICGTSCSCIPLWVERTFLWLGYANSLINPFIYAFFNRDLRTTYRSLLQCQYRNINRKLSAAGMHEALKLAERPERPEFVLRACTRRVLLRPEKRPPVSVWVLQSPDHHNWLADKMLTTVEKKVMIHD

## CCCCCCCCCCC[C@@H]1CCN[C@H](C(=O)NCC(O)CO)C1 (relative stereo)
[1]
  inhibition: 0.7%
[2]
  Activity: Active
[3]
  Activity: inactive
[4]
  inhibition at 1.5 h, 10 µM: 37.1%
[5]
  inhibition: 80.7%
[6]
  inhibition: 26.8%
[7]
  CL: 5.37 L/h/kg
